# High-throughput results as filed in PubChem BioAssay.
# M5 antag: antagonists of human muscarinic M5 receptor (CHRM5); inhibition, % at 3 µM; P08912; CHO-hM5 cells, Fluo-8 calcium fluorescence, ACh EC80; 360,000 tested, 0.59% active; AID 624040;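 active = inhibition above a per-plate cutoff, the mean of that plate's test compounds plus 3 SD, cut at about 27% in these data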;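 note: 0% = acetylcholine EC80 with DMSO and 100% = DMSO without agonist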
# Target sequence (P08912 whole entry, looked up): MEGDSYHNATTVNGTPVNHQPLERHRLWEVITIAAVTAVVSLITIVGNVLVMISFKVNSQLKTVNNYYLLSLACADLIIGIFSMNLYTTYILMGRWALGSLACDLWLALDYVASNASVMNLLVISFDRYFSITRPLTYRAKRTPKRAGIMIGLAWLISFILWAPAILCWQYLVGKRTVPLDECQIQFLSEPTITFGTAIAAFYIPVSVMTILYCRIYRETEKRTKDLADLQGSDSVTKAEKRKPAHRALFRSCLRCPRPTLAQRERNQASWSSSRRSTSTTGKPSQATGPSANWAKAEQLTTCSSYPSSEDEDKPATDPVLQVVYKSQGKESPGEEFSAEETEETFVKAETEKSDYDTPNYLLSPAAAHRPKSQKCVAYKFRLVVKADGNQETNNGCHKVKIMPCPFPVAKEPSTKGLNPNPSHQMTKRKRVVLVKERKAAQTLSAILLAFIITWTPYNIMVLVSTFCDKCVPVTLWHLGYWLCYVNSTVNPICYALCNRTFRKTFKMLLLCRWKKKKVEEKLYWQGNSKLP
# M5 PAM: potentiates acetylcholine response at human M5 receptor; CHO-K1 hM5, Fluo-8 calcium, ACh EC20 PAM; 0% = ACh EC20, 100% = ACh EC100; activation, % at 3 µM; 360,000 tested, 0.3% active; AID 624038;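 active = activation above the run cutoff, the mean activation of all test compounds plus 3 SD, cut at about 18% in these data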
#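 System – CHO-K1 hM5 cells · Compound – 3 µM, single dose · Incubation – compound preincubation 140 s before EC20 acetylcholine addition · Technique – Fluo-8 calcium fluorescence · Measure – Max/basal fluorescence ratio as % of EC20–EC100 ACh window · Benchmarks – low control EC20 acetylcholine (0%), high control EC100 acetylcholine (100%) · Replication – singlicate, one well per test compound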
# M5 ag: agonists of human muscarinic M5 receptor (CHRM5); activation, % at 3 µM; P08912; CHO-K1 hM5 cells, Fluo-8 calcium fluorescence; 0% DMSO wells, 100% maximal acetylcholine response; AID 624037; 360,000 tested, 0.19% active;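 active = activation above the run's mean over test compounds plus 3 SD, cut at about 23% in these data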;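 note: signal is peak over basal fluorescence ratio across the kinetic read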
# M1 ag: activates human CHRM1 receptor | P11229 | CHO-K1 hM1, Fluo-8 calcium fluorescence, agonist mode; 0% DMSO, 100% acetylcholine EC100 | activation, % at 3 µM | 360,000 tested, 0.33% active | AID 588814;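 active = activation above the run's mean compound activation plus 3 SD, cut at about 16% in these data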;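 note: peak over basal fluorescence ratio within a 140 s kinetic read after compound addition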
# M1 antag: blocks human M1 muscarinic receptor | 360,000 tested, 1.3% active | P11229 | CHO-K1 hM1, Fluo-8 calcium fluorescence, ACh EC80 antagonist | inhibition, % at 3 µM;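 active = percent inhibition above its own plate's cutoff, namely the mean of that plate's compound wells plus 3 SD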;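 note: peak over basal fluorescence ratio during 140 s after agonist addition; 0% = ACh EC80 plus DMSO and 100% = DMSO alone without agonist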
# M1 PAM: potentiates human M1 receptor response to acetylcholine; P11229; CHO-K1 hM1, Fluo-8 calcium fluorescence, ACh EC20; 0% = ACh EC20, 100% = maximal ACh; activation, % at 3 µM; 360,000 tested, 0.088% active; in the data active = activation above about 19%, passing the limit was not always enough
# An asterisk follows results filed as active; . = no result shown. A selection: hits, their analogues and other compounds. The true share with any hit is near 2.1%.
SMILES,M5 antag,M5 PAM,M5 ag,M1 ag,M1 antag,M1 PAM
CN1C2CCC1CC(OC(=O)c1cc(Cl)cc(Cl)c1)C2 (stereo not given),6,-19,-6,-4,47*,-22
CCOC(=O)C1(CCOc2ccccc2)CCN(Cc2ccccc2OC)CC1,12,-17,-5,-8,10,-13
CN1C(=O)N(C)C(=O)C2(Cc3c(ccc4ccccc34)N(C)C2)C1=O,-3,28*,-6,-2,-4,3
CC[N+](C)(CC)CCCOC(=O)C(O)(c1ccccc1)C1CCCCC1 (stereo not given),98*,-33,-11,-9,96*,-23
COc1ccc(C(=O)C2CCCN(C3CSCCSC3)C2)c(OC)c1 (stereo not given),11,-4,-10,-7,18,-16
O=C1NC(=O)C(=Cc2ccc(-c3ccc(F)cc3O)o2)C(=O)N1,16,5,25*,38*,47*,0
O=C(Nc1cccc(C(F)(F)F)c1)OC1CN2CCC1CC2 (stereo not given),70*,-18,-6,-11,102*,-32
O=C(CN1CCCCC1)c1ccc(F)cc1,0,3,-6,-3,-10,6
Oc1c(Cl)cccc1Cc1cc(Cl)cc(Cl)c1O,30*,-24,4,3,41*,-22
CC(C)(C)c1cc(OC(=O)Cc2ccccc2)ccc1O,-5,19*,0,-1,-21,19
Cn1c(O)c(C=NC2CCCCC2)c(=O)[nH]c1=S,-10,5,1,-6,-10,7
C=CCN1C(=O)c2ccccc2Sc2ccc(C(=O)N3CCC4(CC3)OCCO4)cc21,-11,1,3,-7,-2,0
CCOC(=O)C1=Nc2ccccc2/C1=C\c1c(O)n(C)c(=O)n(C)c1=O,12,-1,5,-3,-7,12
c1ccc(C(OCCN2CCN(c3ncccn3)CC2)c2ccccc2)cc1,23,-21,-16,-6,48*,-27
CN1CCN(c2nccc3c2ncn3C)CC1,7,-7,-6,-2,2,-3
O=C1NC(=O)C(=Cc2ccc(-c3ccc(S(=O)(=O)N4CCOCC4)cc3)o2)C(=O)N1,13,2,1,-5,3,6
O=C(Nc1ccc(C(F)(F)F)cc1)OC1CN2CCC1CC2 (stereo not given),6,-7,-16,-9,13,-11
Cc1ccc(/C=C2\C(=O)NC(=O)N(CCc3ccc(F)cc3)C2=O)o1,0,-2,4,-1,-2,9
CCN(CC)CCCOC(=O)C(OC)(c1ccccc1)c1ccccc1,56*,-23,-7,-12,99*,-36
ClCCNc1nc2ccc(Cl)cc2[nH]1,6,11,-10,0,-9,10
COc1cccc(C(=O)C2CCCN(C3CCOCC3)C2)c1 (stereo not given),-3,0,-10,-12,24,-14
O=C(NC1CN2CCC1CC2)c1cc(Cl)c([N+](=O)[O-])c2nc[nH]c12 (stereo not given),-5,6,-3,-10,11,0
CC(C)(C)c1ccc(C(=O)C2CCCN(Cc3ccon3)C2)cc1 (stereo not given),-3,-1,0,-11,9,-20
Cc1ccccc1-n1c(-c2ccc([N+](=O)[O-])cc2)nc2ccccc2c1=O,25,-21,-9,-10,49*,-29
O=c1[nH]c2ccccc2n1C1CCN(C(CCc2ccccc2)c2nnnn2Cc2ccccc2)CC1 (stereo not given),6,-14,9,1,-6,-6
SMILES,M5 antag,M5 PAM,M5 ag,M1 ag,M1 antag,M1 PAM
C=C1C(C)C2C(Cc3ccccc3)NC(=O)C23C(OC(C)=O)C=CC(C)(O)CC(C)CC=CC3C1O (stereo not given),-12,21*,4,0,-10,2
O=C(NCCN1CCC2(CC1)C(=O)NCN2c1cccc(F)c1)c1ccc2ccccc2c1,99*,-25,52*,.,.,.
CC1(C)CCCN1CCC(C(N)=O)(c1ccccc1)c1ccccc1,99*,-36,-11,-8,99*,-29
C[N+]1(C)C2CC[C@H]1CC(OC(=O)C(CO)c1ccccc1)C2 (stereo not given in full),99*,-18,-1,-7,100*,-27
C#CC[N+]1(C)[C@@H]2CC[C@H]1CC(OC(=O)C(CO)c1ccccc1)C2 (stereo not given in full),98*,-21,-9,-9,99*,-31
Cc1ccccc1-[n+]1c(-c2ccccc2)cc(-c2ccccc2)cc1-c1ccccc1,42*,-40,-9,-8,65*,-28
C[N+](C)(C)CCc1ccc(O)cc1,2,-6,22,35*,-7,0
O=C(c1ccccc1)C(CN1CCCC1)c1ccccc1 (stereo not given),18,-14,-8,-7,51*,-26
O=c1[nH]c2ccccc2n1C1CCN(CCCC(c2ccc(F)cc2)c2ccc(F)cc2)CC1,12,-12,21,21*,7,-10
CCC(=NCCC(c1ccccc1)c1ccccc1)c1c(O)n(C)c(=O)n(C)c1=O,1,5,-3,-9,-2,1
COC(=O)C1=C(c2ccc(C(C)=O)cc2)C[C@@H]2CC[C@H]1N2C(=O)NCC1CC1,3,3,3,-5,-6,6
Cc1ccc(OCC(=O)N2CCN(C3CCC(c4ccccc4)CC3)CC2)cc1 (stereo not given),-14,8,-14,-6,-1,-3
c1ccc(CNC2CN3CCC2CC3)cc1 (stereo not given),16,-33,-9,-9,59*,-28
Oc1ccc2c3c1O[C@H]1c4oc5ccccc5c4C[C@@]4(O)[C@@H](C2)N(CC2CC2)CC[C@]314,-4,3,0,-7,-33,3
Cc1ccc(C[n+]2c(-c3ccc(C)cc3)cc(-c3ccc(C)cc3)cc2-c2ccc(C)cc2)cc1,37*,-29,3,2,33*,-13
O=[N+]([O-])c1ccc(O)c([N+](=O)[O-])c1,-2,-3,4,2,-4,-10
O=C(Nc1ccc(Cl)cc1)O/N=C(\c1ccccc1)c1ccccn1,33*,-12,4,2,16,-11
O=C(COc1ccc2ccccc2c1)N1CCN(Cc2c[nH]c3ccccc23)CC1,12,-2,1,6,-19,0
O=C1CC(=O)N(c2cccc(Cl)c2)C(=O)N1,-6,2,-1,-4,-8,7
CC(C)CCn1c(N)c(C(=O)NCc2cccs2)c2nc3ccccc3nc21,9,-4,0,-4,-6,6
CC(=O)c1cccc(OCC(O)CN2CC=C(c3ccccc3)CC2)c1 (stereo not given),8,-2,-5,-7,-2,-6
